Tests used:
[1] = Ratio of unbound drug level in brain to plasma in Hartley guinea pig at 30 mg/kg, po measured at 3 hrs; format: ADME, organism-based, Cavia porcellus; design: dose 30 mg/kg, route oral; details: brain and plasma (unbound), read-out: K(p,uu,brain)
Summary of the method: (§1)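 Male Hartley guinea pigs given single oral doses of 30, 60 or 100 mg/kg in 1% CMC/0.5% Tween/5 mM citrate in H₂O, 6–8 animals per cohort. Plasma, brain and CSF sampled at 1–12 h; free brain to free plasma ratio computed.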

[2] = Drug uptake in Hartley guinea pig CSF at 60 mg/kg, po measured at 8 hrs; format: ADME, organism-based, Cavia porcellus, Cerebrospinal fluid; design: dose 60 mg/kg, route oral; details: read-out: Drug uptake
Summary of the method: (§2)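 Male Hartley guinea pigs, oral dosing (CMC/Tween/citrate suspension or PEG/EtOH/H₂O solution), six or eight animals per cohort; CSF drug concentration (nM) measured at each time point.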

[3] = Fraction unbound in Hartley guinea pig brain at 30 mg/kg, po measured at 3 hrs; format: ADME, organism-based, Cavia porcellus; design: dose 30 mg/kg, route oral; details: in vivo
Brain [4] = assay: Fraction unbound in Sprague-Dawley rat brain at 60 mg/kg, po measured at 12 hrs; format: ADME, organism-based; design: dose 60 mg/kg, route oral; details: in vivo
Summary of the method: (§3)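 Male Sprague–Dawley rats dosed 60 mg/kg po in 1% CMC/0.5% Tween/5 mM citrate in H₂O; plasma, brain and CSF taken at 1, 3, 5, 8 and 12 h; unbound plasma and brain levels and their ratio determined.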

Brain [5] = assay: Fraction unbound in Sprague-Dawley rat brain at 60 mg/kg, po measured at 1 hr; format: ADME, organism-based; design: dose 60 mg/kg, route oral; details: in vivo; summary of the method: as §3
[6] = Ratio of unbound drug level in brain to plasma in Hartley guinea pig at 60 mg/kg, po measured at 12 hrs; format: ADME, organism-based, Cavia porcellus; design: dose 60 mg/kg, route oral; details: brain and plasma (unbound), read-out: K(p,uu,brain); summary of the method: as §1
[7] = Drug uptake in Hartley guinea pig CSF at 30 mg/kg, po measured at 3 hrs; format: ADME, organism-based, Cavia porcellus, Cerebrospinal fluid; design: dose 30 mg/kg, route oral; details: read-out: Drug uptake; summary of the method: as §2
[8] = Ratio of unbound drug level in brain to plasma in Sprague-Dawley rat at 60 mg/kg, po measured at 3 hrs; format: ADME, organism-based; design: dose 60 mg/kg, route oral; details: brain and plasma (unbound), read-out: K(p,uu,brain); summary of the method: as §3
[9] = Unbound plasma concentration in Hartley guinea pig at 60 mg/kg, po measured at 3 hrs; format: ADME, organism-based, Cavia porcellus; design: dose 60 mg/kg, route oral; details: in vivo
Summary of the method: (§4)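 Male Hartley guinea pigs were dosed orally at 30, 60 or 100 mg/kg, with six or eight animals per cohort. The vehicle was either a suspension in 1% CMC/0.5% Tween/5 mM citrate in H₂O or a 40/10/50 PEG/EtOH/H₂O solution, depending on compound. Unbound plasma concentration was sampled at 1–12 h post-dose alongside brain, CSF and CSF Aβ₁₋₄₀.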

[10] = Intrinsic clearance in CD-1 mouse hepatocytes at 2 uM after 60 to 120 mins; format: ADME, cell-based, Hepatocyte; details: read-out: CLH
Plasma [11] = assay: Unbound plasma concentration in cynomolgus monkey at 0.5 mg/kg, iv and 100 mg/kg, po measured at 2 hrs; format: ADME, organism-based, Macaca fascicularis; details: in vivo
Summary of the method: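 Female cynomolgus monkeys, three per dosing route, received 0.5 mg/kg iv and 100 mg/kg po. Unbound plasma concentration was reported at 2 h and 4 h post-dose.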

Brain [12] = assay: Fraction unbound in Sprague-Dawley rat brain at 60 mg/kg, po measured at 8 hrs; format: ADME, organism-based; design: dose 60 mg/kg, route oral; details: in vivo; summary of the method: as §3
[13] = Ratio of unbound drug level in brain to plasma in CD-1 mouse measured at 1 hr; format: ADME; details: mouse, 1 h
Summary of the method: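 Male CD-1 mice given 10 mg/kg po, 3 per cohort; plasma and brain collected at 1 and 4 h. Free brain/plasma ratio from unbound concentrations; coverage ratio = free brain concentration divided by HEK293 Aβ₁₋₄₀ cell IC50.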

[14] = Ratio of unbound drug level in brain to plasma in Hartley guinea pig at 60 mg/kg, po measured at 8 hrs; format: ADME, organism-based, Cavia porcellus; design: dose 60 mg/kg, route oral; details: brain and plasma (unbound), read-out: K(p,uu,brain); summary of the method: as §1
Brain [15] = assay: Fraction unbound in Sprague-Dawley rat brain at 60 mg/kg, po measured at 5 hrs; format: ADME, organism-based; design: dose 60 mg/kg, route oral; details: in vivo; summary of the method: as §3
Plasma [16] = assay: Unbound plasma concentration in Sprague-Dawley rat at 60 mg/kg, po measured at 5 hrs; format: ADME, organism-based; design: dose 60 mg/kg, route oral; details: in vivo
Summary of the method: (§5)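 Male Sprague-Dawley rats were given a single 60 mg/kg oral dose in 1% CMC/0.5% Tween/5 mM citrate in H₂O. Free plasma concentration was determined at 1, 3, 5, 8 and 12 h. Brain, CSF and CSF Aβ₁₋₄₀ were sampled at the same times.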

[17] = Unbound plasma concentration in Hartley guinea pig at 30 mg/kg, po measured at 3 hrs; format: ADME, organism-based, Cavia porcellus; design: dose 30 mg/kg, route oral; details: in vivo; summary of the method: as §4
[18] = Cmax in cynomolgus monkey CSF at 100 mg/kg, po measured at 2 hrs; format: ADME, organism-based, Macaca fascicularis, Cerebrospinal fluid; design: dose 100 mg/kg, route oral
[19] = Drug uptake in Hartley guinea pig CSF at 100 mg/kg, po measured at 3 hrs; format: ADME, organism-based, Cavia porcellus, Cerebrospinal fluid; design: dose 100 mg/kg, route oral; details: read-out: Drug uptake; summary of the method: as §2
[20] = Drug uptake in Sprague-Dawley rat CSF at 60 mg/kg, po measured at 5 hrs; format: ADME, organism-based, Cerebrospinal fluid; design: dose 60 mg/kg, route oral; details: read-out: Drug uptake
Summary of the method: (§6)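 Male Sprague−Dawley rats dosed orally at 60 mg/kg in 1% CMC/0.5% Tween/5 mM citrate in H₂O; CSF compound concentration (nM) at 1–12 h.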

[21] = Unbound plasma concentration in Hartley guinea pig at 60 mg/kg, po measured at 8 hrs; format: ADME, organism-based, Cavia porcellus; design: dose 60 mg/kg, route oral; details: in vivo; summary of the method: as §4
Brain [22] = assay: Fraction unbound in Sprague-Dawley rat brain at 60 mg/kg, po measured at 3 hrs; format: ADME, organism-based; design: dose 60 mg/kg, route oral; details: in vivo; summary of the method: as §3
[23] = Drug uptake in Sprague-Dawley rat CSF at 60 mg/kg, po measured at 12 hrs; format: ADME, organism-based, Cerebrospinal fluid; design: dose 60 mg/kg, route oral; details: read-out: Drug uptake; summary of the method: as §6
[24] = Ratio of unbound drug level in brain to plasma in Hartley guinea pig at 100 mg/kg, po measured at 3 hrs; format: ADME, organism-based, Cavia porcellus; design: dose 100 mg/kg, route oral; details: brain and plasma (unbound), read-out: K(p,uu,brain); summary of the method: as §1
[25] = Ratio of unbound drug level in brain to plasma in Sprague-Dawley rat at 60 mg/kg, po measured at 12 hrs; format: ADME, organism-based; design: dose 60 mg/kg, route oral; details: brain and plasma (unbound), read-out: K(p,uu,brain); summary of the method: as §3
[26] = Drug uptake in Sprague-Dawley rat CSF at 60 mg/kg, po measured at 8 hrs; format: ADME, organism-based, Cerebrospinal fluid; design: dose 60 mg/kg, route oral; details: read-out: Drug uptake; summary of the method: as §6
[27] = Unbound plasma concentration in Hartley guinea pig at 100 mg/kg, po measured at 3 hrs; format: ADME, organism-based, Cavia porcellus; design: dose 100 mg/kg, route oral; details: in vivo; summary of the method: as §4
[28] = Ratio of unbound drug level in brain to plasma in Sprague-Dawley rat at 60 mg/kg, po measured at 1 hr; format: ADME, organism-based; design: dose 60 mg/kg, route oral; details: brain and plasma (unbound), read-out: K(p,uu,brain); summary of the method: as §3
[29] = Fraction unbound in Hartley guinea pig brain at 60 mg/kg, po measured at 1 hr; format: ADME, organism-based, Cavia porcellus; design: dose 60 mg/kg, route oral; details: in vivo
[30] = Intrinsic clearance in Sprague-Dawley rat hepatocytes at 2 uM after 60 to 120 mins; format: ADME, cell-based, Hepatocyte; details: read-out: CLH
Plasma [31] = assay: Unbound plasma concentration in Sprague-Dawley rat at 60 mg/kg, po measured at 8 hrs; format: ADME, organism-based; design: dose 60 mg/kg, route oral; details: in vivo; summary of the method: as §5
[32] = Clearance in Hartley guinea pig liver microsomes at 1 uM after 20 mins by LC-MS/MS analysis in presence of NADPH; format: ADME, Cavia porcellus, Microsome; details: read-out: CLH
[33] = Drug uptake in Hartley guinea pig CSF at 60 mg/kg, po measured at 1 hr; format: ADME, organism-based, Cavia porcellus, Cerebrospinal fluid; design: dose 60 mg/kg, route oral; details: read-out: Drug uptake; summary of the method: as §2
[34] = Drug uptake in cynomolgus monkey CSF at 0.5 mg/kg, iv and 100 mg/kg, po measured at 4 hrs; format: ADME, organism-based, Macaca fascicularis, Cerebrospinal fluid; details: read-out: Drug uptake
Summary of the method: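 Female cynomolgus monkeys, 3 per dosing route; iv formulation PEG400/EtOH/water (40/10/50) solution; oral suspension in 1% CMC, 0.5% Tween 80, 5 mM citrate buffer; CSF concentration measured.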

Rattus norvegicus = assay: Hepatic clearance in Sprague-Dawley rat at 3 mg/kg, iv; format: ADME, organism-based, Liver; design: dose 3 mg/kg, route intravenous; details: in vivo
Summary of the method: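 Male Sprague–Dawley rats, 3 per cohort, iv 3 mg/kg in 30% captisol/5 mM citrate in saline; po 60 mg/kg in 1% CMC/0.5% Tween/5 mM citrate in H₂O.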

Kp uu at 3 h [1]: 1.6 | concentration at 8 h [2]: 1.6 nM | Drug uptake(free) [3]: 9.5 nM | Drug uptake(free) (Brain [4]): 46 nM | Drug uptake(free) (Brain [5]): 68 nM | Kp uu at 12 h [6]: > 3.7 | concentration at 3 h [7]: 9.9 nM | Kp uu at 3 h [8]: 0.03 | Cp(f) [9]: 23 nM | CLint scaled at 2 µM [10]: 36 mL/min/kg | Cp(f) (Plasma [11]): 3.2 µM | Drug uptake(free) (Brain [12]): 84 nM | K(p,uu,brain) [13]: 0.08 | Kp uu at 8 h [14]: > 1.7 | Drug uptake(free) (Brain [15]): 79 nM | Cp(f) (Plasma [16]): 2700 nM | Cp(f) [17]: 5.8 nM | Cmax [18]: 120 nM | concentration at 3 h [19]: 56 nM | concentration at 5 h [20]: 200 nM | Cp(f) [21]: < 3 nM | Drug uptake(free) (Brain [22]): 66 nM | concentration at 12 h [23]: 85 nM | Kp uu at 3 h [24]: 1.3 | Kp uu at 12 h [25]: 0.048 | concentration at 8 h [26]: 130 nM | Cp(f) [27]: 38 nM | Kp uu at 1 h [28]: 0.022 | Drug uptake(free) [29]: 19 nM | CLint scaled at 2 µM [30]: 35 mL/min/kg | Cp(f) (Plasma [31]): 1700 nM | CLint scaled at 1 µM [32]: 17 mL/min/kg | concentration at 1 h [33]: 69 nM | concentration at 4 h [34]: 84 nM | CLH (Rattus norvegicus): 30 mL/min/kg
SMILES: CN1C(=O)[C@]2(N=C1N)c1cc(-c3cccnc3F)ccc1O[C@H]1CCOC[C@@H]12

— ChEMBL document CHEMBL3124885, “Discovery of 7-tetrahydropyran-2-yl chromans: β-site amyloid precursor protein cleaving enzyme 1 (BACE1) inhibitors that reduce amyloid β-protein (Aβ) in the central nervous system” (J Med Chem, 2014)
